What was measured:
Assay type in all cases: cell-based
NR1wt/NR2Dwt receptors [1] = biological target: T1, NR1wt/NR2Dwt receptors (Rattus norvegicus, UniProt P35439+Q62645); assay: Kinetics of inhibition by MK-801, oocyte voltage-clamp; conditions: trace of Fig. 1f
[2] = system: NR1wt/NR2A-(2D NTD+L) receptors; assay: as above; conditions: NR2A-(2D NTD+L) vs NR2Awt
[3] = system: NR1wt/NR2D-(2A NTD+L) receptors; assay: as above; conditions: trace of Fig. 1f
[4] = system: NR1wt/NR2D-ΔNTD receptors; assay: as above; conditions: trace of Fig. 1f
[5] = system: NR1-A652C/NR2D-ΔNTD receptors; assay: MTSEA-induced potentiation of currents; conditions: NR2D-ΔNTD vs NR2D
[6] = system: NR1-A652C/NR2A-(2D NTD+L) receptors; assay: MTSEA-induced potentiation of currents; conditions: NR2A-(2D NTD+L) vs NR2Awt
NR1-A652C/NR2D receptors = NR1-A652C/NR2D receptors (Homo sapiens, UniProt O15399+Q05586, A652C); assay: MTSEA-induced potentiation of currents; conditions: NR2D-containing receptors (NR1-A652C)
[7] = system: receptors incorporating NR1wt and NR2Awt, NR2Bwt, NR2Dwt, NR2B-(2A NTD), NR2B-(2A NTD+L) or NR2D-(2A NTD+L); assay: Zinc sensitivity; conditions: zinc dose-response, all constructs of Fig. 3a
Procedure, shortened: (§1)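 Two-electrode voltage clamp was run at −60 mV at room temperature on oocytes nuclear-injected with NR1 and NR2 cDNAs (10 ng/µl, 1:1). […] Free zinc was buffered with tricine 10 mM (1 nM–1 µM) or ADA 1 mM (0.1–100 nM), and "0" zinc contained 10 µM DTPA. Dose-response curves gave IC50 and maximal inhibition.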

[8] = biological target: NR1wt/NR2D-(2A NTD+L) receptors; assay: Zinc sensitivity
Procedure, shortened: as §1

NR1wt/NR2Awt receptors = NR1wt/NR2Awt receptors (Homo sapiens, UniProt Q05586+Q12879); assay: Zinc sensitivity
Procedure, shortened: as §1

NR1wt/NR2Dwt receptors [9] = biological target: T1, NR1wt/NR2Dwt receptors; assay: Zinc sensitivity
Procedure, shortened: as §1

NR1wt/NR2Bwt receptors = NR1wt/NR2Bwt receptors (Homo sapiens, UniProt Q05586+Q13224); assay: Zinc sensitivity
Procedure, shortened: as §1

[10] = biological target: NR1wt/NR2B-(2A NTD+L) receptors; assay: Zinc sensitivity
Procedure, shortened: as §1

[11] = biological target: NR1wt/NR2B-(2A NTD) receptors; assay: Zinc sensitivity
Procedure, shortened: as §1

T1 sequence (Q62645 28-1323, other chains not shown): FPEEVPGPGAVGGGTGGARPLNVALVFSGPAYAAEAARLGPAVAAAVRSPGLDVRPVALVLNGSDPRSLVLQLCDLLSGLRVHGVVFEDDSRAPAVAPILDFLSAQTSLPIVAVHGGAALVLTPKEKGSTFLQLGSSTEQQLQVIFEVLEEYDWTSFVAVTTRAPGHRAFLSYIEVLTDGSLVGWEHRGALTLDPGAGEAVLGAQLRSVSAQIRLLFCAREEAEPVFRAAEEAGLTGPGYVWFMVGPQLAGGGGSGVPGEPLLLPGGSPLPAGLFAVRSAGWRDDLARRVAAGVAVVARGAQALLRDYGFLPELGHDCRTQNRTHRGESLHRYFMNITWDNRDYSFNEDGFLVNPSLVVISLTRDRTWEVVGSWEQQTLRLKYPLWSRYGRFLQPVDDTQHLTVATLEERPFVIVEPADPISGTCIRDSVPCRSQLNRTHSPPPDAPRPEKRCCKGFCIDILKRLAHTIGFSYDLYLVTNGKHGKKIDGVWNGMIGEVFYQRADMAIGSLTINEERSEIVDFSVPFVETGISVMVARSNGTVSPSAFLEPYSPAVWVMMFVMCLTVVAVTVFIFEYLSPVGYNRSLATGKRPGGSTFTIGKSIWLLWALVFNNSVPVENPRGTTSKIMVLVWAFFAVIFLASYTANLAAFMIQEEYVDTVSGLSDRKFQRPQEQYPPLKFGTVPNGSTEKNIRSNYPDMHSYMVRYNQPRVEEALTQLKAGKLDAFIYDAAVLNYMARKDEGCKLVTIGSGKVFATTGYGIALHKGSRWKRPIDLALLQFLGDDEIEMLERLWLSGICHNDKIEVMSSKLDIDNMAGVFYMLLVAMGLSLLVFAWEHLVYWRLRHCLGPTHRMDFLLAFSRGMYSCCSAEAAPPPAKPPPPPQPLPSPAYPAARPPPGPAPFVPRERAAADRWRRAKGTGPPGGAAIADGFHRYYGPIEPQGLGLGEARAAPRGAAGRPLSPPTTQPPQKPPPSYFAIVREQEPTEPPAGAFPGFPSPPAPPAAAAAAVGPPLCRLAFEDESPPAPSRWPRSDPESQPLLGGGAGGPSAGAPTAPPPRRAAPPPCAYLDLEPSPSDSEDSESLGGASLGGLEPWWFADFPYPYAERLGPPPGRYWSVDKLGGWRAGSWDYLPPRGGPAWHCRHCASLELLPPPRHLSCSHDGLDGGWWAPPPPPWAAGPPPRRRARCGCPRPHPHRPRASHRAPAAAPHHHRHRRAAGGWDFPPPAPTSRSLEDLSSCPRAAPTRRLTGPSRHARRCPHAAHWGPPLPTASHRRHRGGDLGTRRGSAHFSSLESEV
Chain of NR1wt/NR2Awt receptors (Q12879 23-1464, other chains not shown): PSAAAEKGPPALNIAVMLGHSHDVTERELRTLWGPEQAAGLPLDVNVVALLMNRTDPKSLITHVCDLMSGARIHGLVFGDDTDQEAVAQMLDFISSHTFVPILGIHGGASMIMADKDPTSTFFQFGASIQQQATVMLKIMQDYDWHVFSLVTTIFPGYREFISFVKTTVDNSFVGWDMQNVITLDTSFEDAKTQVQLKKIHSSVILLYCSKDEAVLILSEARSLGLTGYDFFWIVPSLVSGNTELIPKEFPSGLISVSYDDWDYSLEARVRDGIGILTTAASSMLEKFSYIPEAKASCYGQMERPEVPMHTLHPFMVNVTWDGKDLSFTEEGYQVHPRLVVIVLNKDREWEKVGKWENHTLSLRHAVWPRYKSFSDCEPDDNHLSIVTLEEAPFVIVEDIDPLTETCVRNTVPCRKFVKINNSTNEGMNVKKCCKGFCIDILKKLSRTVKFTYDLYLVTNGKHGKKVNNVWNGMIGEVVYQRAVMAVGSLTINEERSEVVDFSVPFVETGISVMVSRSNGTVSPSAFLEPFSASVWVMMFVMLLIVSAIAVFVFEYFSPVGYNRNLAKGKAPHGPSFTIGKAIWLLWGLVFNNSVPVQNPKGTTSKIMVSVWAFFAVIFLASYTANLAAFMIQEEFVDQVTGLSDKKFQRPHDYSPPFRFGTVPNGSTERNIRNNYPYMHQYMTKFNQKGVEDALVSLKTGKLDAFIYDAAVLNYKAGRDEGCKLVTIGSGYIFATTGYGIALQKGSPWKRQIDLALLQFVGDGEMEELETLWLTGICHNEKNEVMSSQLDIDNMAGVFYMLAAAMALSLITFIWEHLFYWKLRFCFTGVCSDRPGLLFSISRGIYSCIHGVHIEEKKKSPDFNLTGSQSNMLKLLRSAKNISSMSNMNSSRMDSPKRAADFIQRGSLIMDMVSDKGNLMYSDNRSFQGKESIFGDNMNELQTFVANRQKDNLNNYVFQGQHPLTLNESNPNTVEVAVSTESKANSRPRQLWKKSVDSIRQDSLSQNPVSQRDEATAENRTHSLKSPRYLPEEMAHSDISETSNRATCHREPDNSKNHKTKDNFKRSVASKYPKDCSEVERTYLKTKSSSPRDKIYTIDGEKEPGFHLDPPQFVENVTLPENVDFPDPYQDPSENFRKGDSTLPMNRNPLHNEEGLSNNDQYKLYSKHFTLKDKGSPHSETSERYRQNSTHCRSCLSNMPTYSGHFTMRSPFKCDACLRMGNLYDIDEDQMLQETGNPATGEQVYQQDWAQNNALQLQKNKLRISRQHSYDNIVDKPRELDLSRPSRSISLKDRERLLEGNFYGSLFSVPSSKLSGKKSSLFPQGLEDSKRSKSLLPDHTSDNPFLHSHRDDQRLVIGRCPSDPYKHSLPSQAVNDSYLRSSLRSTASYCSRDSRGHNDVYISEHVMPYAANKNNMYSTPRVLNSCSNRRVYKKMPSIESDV
Chain of NR1wt/NR2Bwt receptors (Q13224 27-1484, other chains not shown): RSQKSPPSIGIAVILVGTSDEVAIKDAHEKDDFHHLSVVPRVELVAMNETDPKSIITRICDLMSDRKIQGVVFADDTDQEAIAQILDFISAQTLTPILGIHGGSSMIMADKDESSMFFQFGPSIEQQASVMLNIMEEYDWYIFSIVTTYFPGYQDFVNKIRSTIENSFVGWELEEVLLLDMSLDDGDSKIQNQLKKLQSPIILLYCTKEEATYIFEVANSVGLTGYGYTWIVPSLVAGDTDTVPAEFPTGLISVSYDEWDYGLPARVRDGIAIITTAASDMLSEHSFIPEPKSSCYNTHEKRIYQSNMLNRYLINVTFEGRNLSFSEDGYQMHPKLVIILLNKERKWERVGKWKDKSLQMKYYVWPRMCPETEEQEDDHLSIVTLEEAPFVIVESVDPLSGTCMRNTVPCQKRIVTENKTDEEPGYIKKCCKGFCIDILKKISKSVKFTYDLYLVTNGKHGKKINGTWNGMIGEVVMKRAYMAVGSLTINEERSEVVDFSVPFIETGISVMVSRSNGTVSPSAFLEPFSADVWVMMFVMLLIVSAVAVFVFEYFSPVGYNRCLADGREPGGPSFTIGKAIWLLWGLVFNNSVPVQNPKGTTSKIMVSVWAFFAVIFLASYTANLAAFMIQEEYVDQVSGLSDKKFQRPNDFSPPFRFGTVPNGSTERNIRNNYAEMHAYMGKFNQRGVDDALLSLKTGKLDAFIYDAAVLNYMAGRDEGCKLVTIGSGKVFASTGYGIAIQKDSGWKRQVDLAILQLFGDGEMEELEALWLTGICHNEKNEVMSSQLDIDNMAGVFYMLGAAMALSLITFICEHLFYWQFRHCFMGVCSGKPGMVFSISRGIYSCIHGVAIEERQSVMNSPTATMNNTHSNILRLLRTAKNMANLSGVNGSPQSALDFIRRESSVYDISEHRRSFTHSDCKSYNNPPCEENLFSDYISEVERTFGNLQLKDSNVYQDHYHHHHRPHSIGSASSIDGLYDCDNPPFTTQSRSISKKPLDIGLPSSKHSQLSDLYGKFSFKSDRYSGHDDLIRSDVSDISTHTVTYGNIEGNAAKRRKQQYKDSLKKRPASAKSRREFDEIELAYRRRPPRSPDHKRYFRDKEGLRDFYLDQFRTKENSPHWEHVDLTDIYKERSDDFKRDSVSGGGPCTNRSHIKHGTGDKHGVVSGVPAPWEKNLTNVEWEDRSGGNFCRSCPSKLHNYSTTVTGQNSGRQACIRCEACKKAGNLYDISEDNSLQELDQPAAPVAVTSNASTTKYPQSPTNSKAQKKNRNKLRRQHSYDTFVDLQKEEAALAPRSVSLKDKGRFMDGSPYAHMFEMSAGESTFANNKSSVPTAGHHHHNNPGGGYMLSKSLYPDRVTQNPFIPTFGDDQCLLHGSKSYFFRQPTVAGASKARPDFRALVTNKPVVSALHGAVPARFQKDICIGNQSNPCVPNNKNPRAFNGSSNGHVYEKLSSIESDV

## C[C@]12N[C@H](Cc3ccccc31)c1ccccc12 [MK-801]
NR1wt/NR2Dwt receptors [1]
  τon of inhibition by MK-801: 32 s
[2]
  MK-801 inhibition slower than at NR2Awt-containing receptors: 15 fold
[3]
  τon of inhibition by MK-801: 1.6 s
[4]
  τon of inhibition by MK-801: 5.7 s

## Br.CS(=O)(=O)SCCN [MTSEA, 2-aminoethylmethanethiosulfonatehydrobromide]
[5]
  Decrease in MTSEA potentiation on deleting the NR2D-NTD: 4 fold
[6]
  Higher MTSEA-potentiation than NR2Awt-containing receptors: 17 fold
NR1-A652C/NR2D receptors
  MTSEA-induced potentiation: ~ 300 fold

## [Zn+2] [Zinc, zinc]
[7]
  nH: 0.9–1.2
[8]
  IC50: 1.5 nM
  Inhibmax: 90%
NR1wt/NR2Awt receptors
  IC50: 7.5 nM
  Inhibmax: 81%
NR1wt/NR2Dwt receptors [9]
  IC50: 7800 nM
  Inhibmax: 100%
NR1wt/NR2Bwt receptors
  IC50: 720 nM
  Inhibmax: 98%
[10]
  IC50: 5.4 nM
  Inhibmax: 86%
[11]
  IC50: 0.2 nM
  Inhibmax: 83%

— PMC2711440 (Nature, 2009)
